A word on the IC50: it is the point on the concentration scale where inhibition reaches its midpoint. Lower therefore signals inhibition by little substance.

The species named for assay [1] is Rattus norvegicus. As to the kind of experiment: Inhibition of quipazine-induced head twitches in rats after 2 hrs of pretreatment. Type of assay: functional. The procedure, abridged:
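Test drug was given sc or po to rats 2 or 24 h before quipazine (15 µmol/kg, sc). Head twitches were counted 30-40 min after quipazine, at least four animals per dose. Counts were expressed as percent of a quipazine-only control group.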

The target in assay [2] is Serotonin 2 (5-HT2) receptor (Rattus norvegicus, UniProt P30994+P08909+P14842). Briefly: Displacement of [3H]ketanserin from 5-hydroxytryptamine 2 receptor in rat cortical membranes. It is filed as cell membranes, Membrane. The procedure, abridged:
(§1)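 Radioligand displacement from rat brain membranes: 3H-ketanserin on cortical membranes (5-HT2), 3H-prazosin on whole brain membranes (alpha1), 3H-spiperone on striatal membranes (D2). Two full concentration-effect curves per compound, each with five test drug concentrations in triplicate spanning three decades. IC50 estimated from curves on a log-concentration scale. Outliers beyond 3 times the sd-ratio were discarded after extra determinations.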
Background: In a radioligand displacement assay an active substance lowers the binding of a labelled ligand.

In assay [3] the target is T1, Adrenergic receptor alpha-1 (Rattus norvegicus, UniProt P15823+P23944+P43140).
T1 sequence (P15823 whole entry): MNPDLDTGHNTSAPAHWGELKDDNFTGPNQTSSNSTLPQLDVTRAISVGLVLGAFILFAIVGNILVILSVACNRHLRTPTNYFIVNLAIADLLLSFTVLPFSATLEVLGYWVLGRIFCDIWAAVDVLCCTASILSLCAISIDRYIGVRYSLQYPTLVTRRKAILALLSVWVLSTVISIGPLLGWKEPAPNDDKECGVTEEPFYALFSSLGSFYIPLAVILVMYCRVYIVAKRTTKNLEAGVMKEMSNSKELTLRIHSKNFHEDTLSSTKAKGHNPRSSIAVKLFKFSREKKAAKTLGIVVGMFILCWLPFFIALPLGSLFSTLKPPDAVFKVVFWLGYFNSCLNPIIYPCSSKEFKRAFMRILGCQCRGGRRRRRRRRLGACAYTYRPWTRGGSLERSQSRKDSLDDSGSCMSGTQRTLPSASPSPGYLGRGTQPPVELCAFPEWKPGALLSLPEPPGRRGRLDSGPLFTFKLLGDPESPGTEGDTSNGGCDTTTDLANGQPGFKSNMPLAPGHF
T1 sequence (P23944 whole entry): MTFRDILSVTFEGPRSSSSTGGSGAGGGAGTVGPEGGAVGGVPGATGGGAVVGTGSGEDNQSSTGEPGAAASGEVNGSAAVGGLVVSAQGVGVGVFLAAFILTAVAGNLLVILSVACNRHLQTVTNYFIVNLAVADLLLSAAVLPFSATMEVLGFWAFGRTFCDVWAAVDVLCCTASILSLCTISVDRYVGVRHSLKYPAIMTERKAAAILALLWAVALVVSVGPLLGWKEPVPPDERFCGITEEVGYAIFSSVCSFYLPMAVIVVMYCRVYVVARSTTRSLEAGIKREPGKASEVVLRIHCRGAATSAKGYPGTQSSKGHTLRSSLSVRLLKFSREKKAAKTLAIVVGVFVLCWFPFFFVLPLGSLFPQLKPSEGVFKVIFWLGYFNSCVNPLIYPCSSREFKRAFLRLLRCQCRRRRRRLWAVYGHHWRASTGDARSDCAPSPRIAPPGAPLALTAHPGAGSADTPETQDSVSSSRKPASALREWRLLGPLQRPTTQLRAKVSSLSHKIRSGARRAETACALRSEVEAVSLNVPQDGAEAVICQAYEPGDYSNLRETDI
T1 sequence (P43140 whole entry): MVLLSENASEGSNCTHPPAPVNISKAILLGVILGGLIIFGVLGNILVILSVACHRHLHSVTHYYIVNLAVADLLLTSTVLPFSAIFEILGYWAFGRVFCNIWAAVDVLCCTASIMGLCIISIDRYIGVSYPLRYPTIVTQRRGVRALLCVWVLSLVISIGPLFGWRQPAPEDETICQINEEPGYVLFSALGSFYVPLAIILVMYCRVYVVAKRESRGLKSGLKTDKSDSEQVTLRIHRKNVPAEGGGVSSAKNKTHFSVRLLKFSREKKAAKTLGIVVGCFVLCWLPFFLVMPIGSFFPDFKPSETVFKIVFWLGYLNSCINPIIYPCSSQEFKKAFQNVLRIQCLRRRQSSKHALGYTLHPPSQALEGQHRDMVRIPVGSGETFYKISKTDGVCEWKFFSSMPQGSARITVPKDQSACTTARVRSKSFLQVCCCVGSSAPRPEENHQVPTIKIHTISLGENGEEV
Briefly: Displacement of [3H]prazosin from alpha-1 adrenoceptors in whole rat brain membranes. It is filed as cell membranes. The procedure, abridged: as §1

Assay [4] addresses D(2) dopamine receptor (Rattus norvegicus, UniProt P61169). Briefly: Displacement of [3H]spiperone from dopamine D2 receptors in rat striatal membranes. It is filed as cell membranes, Membrane. The procedure, abridged:
as §1

The mark [5] stands for this setting: Rattus norvegicus, read-out: ED50.

Bounds are passed on as bounds.

Sequence of D(2) dopamine receptor (P61169 whole entry): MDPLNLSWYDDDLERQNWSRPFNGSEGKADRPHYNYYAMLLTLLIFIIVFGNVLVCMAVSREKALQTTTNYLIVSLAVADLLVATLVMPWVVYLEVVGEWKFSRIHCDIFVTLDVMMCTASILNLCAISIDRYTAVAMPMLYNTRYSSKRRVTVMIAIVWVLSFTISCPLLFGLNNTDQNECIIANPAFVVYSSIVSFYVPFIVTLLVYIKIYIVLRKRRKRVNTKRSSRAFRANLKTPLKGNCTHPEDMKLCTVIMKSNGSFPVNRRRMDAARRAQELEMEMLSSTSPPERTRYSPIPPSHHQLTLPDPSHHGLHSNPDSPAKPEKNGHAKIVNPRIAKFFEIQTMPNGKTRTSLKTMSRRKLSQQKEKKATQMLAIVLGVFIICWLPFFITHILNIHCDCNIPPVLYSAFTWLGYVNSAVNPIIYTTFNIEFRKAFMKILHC

Turning to `CC(C)N1CCN(CCN2CCN(C3CC(c4ccc(Cl)cc4)c4cc(Cl)ccc43)CC2)C1=O.O=C(O)/C=C\C(=O)O` (stereo not drawn), the ED50 in assay [1] (setting [5]) came to 2.9 µmol/kg. The IC50 is on record as 15 nM in assay [2] and 180 nM in assay [3].
`CC(C)N1CCN(CCN2CCN(C3CC(c4cccc(F)c4)c4cc(Cl)ccc43)CC2)C1=O.O=C(O)/C=C\C(=O)O` (stereo not drawn): the IC50 is on record as 26 nM in assay [2] and 970 nM in assay [3].
Consider `Cc1ccc(C2CC(N3CCN(CCN4CCN(C(C)C)C4=O)CC3)c3ccc(Cl)cc32)cc1.O=C(O)/C=C\C(=O)O` (stereo not drawn), for which, in assay [1] (setting [5]), the ED50 was above 3.5 µmol/kg. In addition, the IC50 came to 11 nM in assay [2] and 60 nM in assay [3].
Turning to `CN1CCN(CCN2CCN(C3CC(c4ccc(F)cc4)c4cc(Cl)ccc43)CC2)C1=O.O=C(O)/C=C\C(=O)O` (stereo not drawn), in assay [1] (setting [5]), the ED50 was determined as 0.093 µmol/kg. For the same molecule, the IC50 is 2.8 nM in assay [2] and 600 nM in assay [3].
`CC(C)N1CCN(CCN2CCN(C3CC(c4ccccc4F)c4cc(Cl)ccc43)CC2)C1=O.O=C(O)/C=C\C(=O)O.O=C(O)/C=C\C(=O)O` (stereo not drawn): the ED50 in assay [1] (setting [5]) was 2.1 µmol/kg. Further, the half-inhibitory concentration (IC50) in assay [2] is given as 3.5 nM; in assay [3], 670 nM.
`Fc1ccc(C2CC(N3CCN(CCN4CCCN=C4S)CC3)c3ccc(F)cc32)cc1.O=C(O)/C=C\C(=O)O.O=C(O)/C=C\C(=O)O` (stereo not drawn): the ED50 in assay [1] (setting [5]) turned out to be 0.039 µmol/kg. Also, the IC50 in assay [2] turned out to be 1.7 nM; in assay [3], 110 nM; in assay [4] it was 220 nM.
On the same counts, the results for `Cc1ccc2c(c1)C(c1ccc(F)cc1)CC2N1CCN(CCN2CCN(C(C)C)C2=O)CC1.O=C(O)/C=C\C(=O)O.O=C(O)/C=C\C(=O)O` (stereo not drawn) are 0.2 µmol/kg, 3 nM, 120 nM and 450 nM.
`O=C(O)/C=C\C(=O)O.O=C(O)/C=C\C(=O)O.OCCN1CCN(C2CC(c3ccc(F)cc3)c3cc(C(F)(F)F)ccc32)CC1` (stereo not drawn): the ED50 in assay [1] (setting [5]) stood at 1 µmol/kg. For the same molecule, the figures for the IC50 in assay [2] and in assay [3] were 8.9 nM and 380 nM, respectively.
Consider `CC(C)N1CCN(CCN2CCN(C3CC(c4ccc(F)cc4)c4cc(C(F)(F)F)ccc43)CC2)C1=O.O=C(O)/C=C\C(=O)O.O=C(O)/C=C\C(=O)O` (stereo not drawn), for which, in assay [1] (setting [5]), the ED50 stood at 0.13 µmol/kg. The results for the IC50 in assay [2] and in assay [3] were 3.7 nM and 370 nM, respectively.
On the same counts, the results for `CC(C)N1CCN(CCN2CCN(C3CC(c4ccccc4)c4cc(Cl)ccc43)CC2)C1=O.O=C(O)/C=C\C(=O)O.O=C(O)/C=C\C(=O)O` (stereo not drawn) are 1 µmol/kg, 9.9 nM and 510 nM.
In the case of `CCN1CCN(CCN2CCN(C3CC(c4ccc(F)cc4)c4cc(Cl)ccc43)CC2)C1=O.O=C(O)/C=C\C(=O)O.O=C(O)/C=C\C(=O)O` (stereo not drawn), the ED50 in assay [1] (setting [5]) stood at 0.042 µmol/kg. Also, the IC50 is given as 2.6 nM in assay [2] and 240 nM in assay [3].
In the case of `CC(C)N1CCN(CCN2CCN(C3CC(c4ccc(F)cc4)c4cc(Br)ccc43)CC2)C1=O.O=C(O)/C=C\C(=O)O.O=C(O)/C=C\C(=O)O` (stereo not drawn), the ED50 in assay [1] (setting [5]) worked out at 0.098 µmol/kg. The IC50 is 6.4 nM in assay [2] and 270 nM in assay [3].
`Cc1nc2sccn2c(=O)c1CCN1CCN(C2CC(c3ccc(F)cc3)c3cc(Cl)ccc32)CC1.O=C(O)/C=C\C(=O)O.O=C(O)/C=C\C(=O)O` (stereo not drawn): in assay [1] (setting [5]), the ED50 is 1.9 µmol/kg. Moreover, the values for the IC50 in assay [2], in assay [3] and in assay [4] were 19 nM, 24 nM and 65 nM, respectively.
For the molecule `O=C(O)/C=C\C(=O)O.O=C(O)/C=C\C(=O)O.O=c1[nH]c2ccccc2c(=O)n1CCN1CCN(C2CC(c3ccc(F)cc3)c3cc(Cl)ccc32)CC1` (stereo not drawn), the ED50 in assay [1] (setting [5]) is above 3.3 µmol/kg. Also, the results for the IC50 in assay [2], in assay [3] and in assay [4] were 3.8 nM, 78 nM and 93 nM, respectively.
`O=C(O)/C=C\C(=O)O.O=C(O)/C=C\C(=O)O.O=C1N(CCN2CCN(C3CC(c4ccc(F)cc4)c4cc(Cl)ccc43)CC2)CCN1c1ccccc1` (stereo not drawn): the ED50 in assay [1] (setting [5]) is above 6.7 µmol/kg. The IC50 amounted to 44 nM in assay [2] and 310 nM in assay [3].
On the same counts, the results for `O=C(O)/C=C\C(=O)O.O=C(O)/C=C\C(=O)O.O=C1N(CCO)CCN1CCN1CCN(C2CC(c3ccc(F)cc3)c3cc(Cl)ccc32)CC1` (stereo not drawn) are 1.1 µmol/kg, 6.1 nM and 710 nM.
Consider `Fc1ccc(C2CC(N3CCN(CCN4CCCN=C4S)CC3)c3ccc(Cl)cc32)cc1.O=C(O)/C=C\C(=O)O.O=C(O)/C=C\C(=O)O` (stereo not drawn), for which the ED50 in assay [1] (setting [5]) came to 0.048 µmol/kg. Further, the IC50 in assay [2] came out at 1.5 nM; in assay [3] it was 170 nM; in assay [4] it was 93 nM.
On to `Cl.Cl.O=C1OCCN1CCN1CCN(C2CC(c3ccc(F)cc3)c3cc(Cl)ccc32)CC1` (stereo not drawn), for which the ED50 in assay [1] (setting [5]) was determined as 2 µmol/kg. Also, the IC50 in assay [2] is 23 nM; in assay [3], 140 nM; in assay [4], 550 nM.
In the case of `Cl.Cl.O=C1CCCN1CCN1CCN(C2CC(c3ccc(F)cc3)c3cc(Cl)ccc32)CC1` (stereo not drawn), in assay [1] (setting [5]), the ED50 came out at 2.7 µmol/kg. Moreover, the IC50 in assay [2] worked out at 10 nM; in assay [3], 370 nM; in assay [4] it was 500 nM.
For `OCCN1CCN(C2CC(c3ccc(F)cc3)c3cc(F)ccc32)CC1` (stereo not drawn), the ED50 in assay [1] is 0.35 µM/kg. The IC50 in assay [2] came out at 21 nM; in assay [3], 150 nM; in assay [4], 1100 nM.
Turning to `CSc1ccc2c(c1)C(c1ccc(F)cc1)CC2N1CCN(CCN2CCN(C(C)C)C2=O)CC1` (stereo not drawn), the ED50 in assay [1] (setting [5]) is above 3.4 µmol/kg. The IC50 in assay [2] is on record as 4 nM; in assay [3], 250 nM.
`O=C1NCCN1CCN1CCN(C2CC(c3ccc(F)cc3)c3cc(Cl)ccc32)CC1` (stereo not drawn): in assay [1] (setting [5]), the ED50 stood at 0.34 µmol/kg. Further, the IC50 in assay [2] was determined as 2.9 nM; in assay [3] it was 200 nM.
`Cl.Cl.Fc1ccc(C2CC(N3CCN(CCN4CCCNC4=S)CC3)c3ccc(F)cc32)cc1` (racemic): the IC50 in assay [2] worked out at 42 nM; in assay [4], 2900 nM.
On the same counts, the results for `O=C(O)/C=C\C(=O)O.O=C(O)/C=C\C(=O)O.O=C1NCCCN1CCN1CCN(C2CC(c3ccc(F)cc3)c3cc(F)ccc32)CC1` (single isomer, unassigned; (-)) are 57 nM and 4000 nM.
Consider `Cl.Cl.OCCN1CCN(C2CC(c3ccc(F)cc3)c3cc(Cl)ccc32)CC1` (stereo in doubt; 10), for which the ED50 in assay [1] came to 0.23 µM/kg. Also, the results for the IC50 in assay [2] and in assay [3] were 25 nM and 230 nM, respectively.
In the same order, the values of `CC(C)N1CCN(CCN2CCN(C3CC(c4ccc(F)cc4)c4cc(Cl)ccc43)CC2)C1=O.O=C(O)/C=C\C(=O)O.O=C(O)/C=C\C(=O)O` (stereo in doubt; 20) are 0.06 µM/kg, 3.9 nM and 260 nM.
For `Cl.Cl.Fc1ccc(C2CC(N3CCN(CCN4CCCNC4=S)CC3)c3ccc(Cl)cc32)cc1` (stereo in doubt; (+)-39), the values for the IC50 in assay [2], in assay [3] and in assay [4] were 21 nM, 350 nM and 490 nM, respectively.
`O=C(O)/C=C\C(=O)O.O=C(O)/C=C\C(=O)O.O=C1NCCCN1CCN1CCN(C2CC(c3ccc(F)cc3)c3cc(Cl)ccc32)CC1` (stereo in doubt; (+)-41): the IC50 in assay [2] was 120 nM; in assay [4], 1700 nM.

Values taken from ChEMBL document CHEMBL1126803, “Stereospecific and selective 5-HT2 antagonism in a series of 5-substituted trans-1-piperazino-3-phenylindans” (J Med Chem, 1993).
